Assay results from different studies.
Each line is one published result; the experiments were not run side by side.
LRRK2: Leucine-rich repeat serine/threonine-protein kinase 2 (LRRK2, Homo sapiens, UniProt Q5S007)
LRRK2 G2019S: Leucine-rich repeat serine/threonine-protein kinase 2 (LRRK2, Homo sapiens, UniProt Q5S007, G2019S)

target | read-out | method | concentration | remaining binding | SMILES
LRRK2 | cell-free assay | competition with immobilised ligand | 1 µM | 100% | O=C(O)[C@@H]1[C@@H](Cn2nnc3ccccc3c2=O)CC[C@H]1C(=O)c1ccc(OCCC2CCOCC2)cc1
LRRK2 | binding | – | 1 µM | 100% | CN(c1nccc(-c2cnn3ncccc23)n1)C1CC1
LRRK2 | binding | competition with immobilised ligand | 10 µM | 49% | c1cncc(-c2cccc(Nc3nccc(NC4CCCCC4)n3)c2)c1
LRRK2 | binding | competition with immobilised ligand | 1 µM | 3.3% | O=C(c1ccc(Nc2ncc(Cl)c(-c3ccc(Cl)s3)n2)cc1)N1CCC(N2CCCC2)CC1
LRRK2 | binding | competition with immobilised ligand | 1 µM | 22% | C[C@@H]1CN(c2cc(-c3nn(C)c4ccc(OC5(C)CC5)cc34)ncn2)C[C@H](C)O1
LRRK2 | binding | competition with immobilised ligand | 1 µM | 95% | COc1cnc(Nc2cccc(S(N)(=O)=O)c2)nc1N1CCN(c2ccccc2)C(=O)C1
LRRK2 G2019S | binding | competition with immobilised ligand | 1 µM | 69% | O=C(NCCCN1CCOCC1)c1ccc(Nc2nccc(-c3cc4ccccc4s3)n2)cc1
LRRK2 G2019S | binding | – | 1 µM | 100% | COc1ccnn2ncc(-c3ccnc(N(C)C)n3)c12
LRRK2 G2019S | cell-free assay | competition with immobilised ligand | 1 µM | 72% | CNCc1ccccc1-c1csc([C@@H](C)Nc2nc(C)nc3cc(OC)c(OC)cc23)c1
LRRK2 | binding | competition with immobilised ligand | 1 µM | 8.3% | Cc1cnc(Nc2ccc(C(=O)N3CCC(N4CCCC4)CC3)cc2)nc1-c1cc2ccccc2s1
LRRK2 G2019S | binding | competition with immobilised ligand | 1 µM | 89% | O=C(NCC1CCOCC1)c1n[nH]cc1NC(=O)c1c(F)cccc1F
LRRK2 G2019S | binding | competition with immobilised ligand | 1 µM | 83% | Nc1ncc2c(n1)-c1c([nH]c3ccc(C#CC4CC4)cc13)CCCC2
LRRK2 | binding | competition with immobilised ligand | 1 µM | 12% | O=C(c1ccc(Nc2ncc(Cl)c(-c3cc4ccccc4s3)n2)cc1)N1CCC(N2CCCC2)CC1
LRRK2 | binding | competition with immobilised ligand | 1 µM | 99% | c1ccc(N2CCN(Cc3nc4ccccc4[nH]3)CC2)nc1
LRRK2 | binding | competition with immobilised ligand | 1 µM | 40% | O=C(c1ccc(Nc2nccc(-c3cc4ccccc4s3)n2)cc1)N1CCC(N2CCCC2)CC1
LRRK2 G2019S | cell-free assay | competition with immobilised ligand | 1 µM | 100% | CCC(=O)N[C@@H]1CC[C@H](C(=O)N(C)c2ccc(-c3nc4ccccc4o3)cc2)C1
LRRK2 | binding | competition with immobilised ligand | 1 µM | 24% | O=C(NCCCN1CCOCC1)c1ccc(Nc2ncc(Cl)c(-c3ccc(Cl)s3)n2)cc1

target | read-out | method | concentration | remaining binding | SMILES
LRRK2 G2019S | binding | – | 10 µM | 49% | CN1CCN(c2ccc(Nc3nccc(-c4cccc([N+](=O)[O-])c4)n3)cc2C(F)(F)F)CC1
LRRK2 | binding | – | 1 µM | 90% | CN(C)c1nccc(-c2cnn3ncccc23)n1
LRRK2 G2019S | binding | competition with immobilised ligand | 1 µM | 100% | CNC(=O)[C@@H]1CC[C@@H](n2c(-c3ccc4cnccc4c3)nc3ccc(C(=O)NCc4cccc(C(N)=O)c4)cc32)C1
LRRK2 | binding | – | 1 µM | 61% | CN(C)c1nccc(-c2cnc3ncccn23)n1
LRRK2 | binding | competition with immobilised ligand | 1 µM | 100% | CCN1CCN(Cc2ccc(C(=O)Nc3ccc(C)c(Oc4ccc5c(c4)CC(=O)N5)c3)cc2C(F)(F)F)CC1
LRRK2 | binding | competition with immobilised ligand | 1 µM | 92% | O=C(Nc1c[nH]nc1C(=O)NC1CCNCC1)c1cc(F)cc(F)c1
LRRK2 | binding | – | 1 µM | 100% | F[C@@H]1CCN(c2nccc(-c3cnn4ncccc34)n2)C1
LRRK2 | binding | competition with immobilised ligand | 1 µM | 63% | C=CC(=O)N1CCC(C(=O)NCC(=O)N2CCN(c3nc(-c4cnc(N)nc4C(F)F)nc(N4CCOCC4)n3)CC2)CC1
LRRK2 | cell-free assay | competition with immobilised ligand | 1 µM | 86% | CS(=O)(=O)NCC[C@H](NC(=O)c1cncc2c1cnn2-c1ccc(F)cc1)c1ccnc(S(C)(=O)=O)c1
LRRK2 | binding | – | 1 µM | 100% | CN(CCCC(F)(F)F)c1nccc(-c2cnn3ncccc23)n1
LRRK2 | binding | competition with immobilised ligand | 1 µM | 80% | COc1cnc(Nc2cccc(S(N)(=O)=O)c2)nc1N1CCN(c2ccccc2)CC1
LRRK2 | binding | competition with immobilised ligand | 0.1 µM | 93% | C[C@@H](c1ccc(-n2cnc3c(N)ncnc32)cc1)N1CCc2nn(C)c(Cc3ccccc3)c2C1=O
LRRK2 | binding | – | 1 µM | 67% | C[C@H]1CCN(c2nccc(-c3cnn4ncccc34)n2)C1
LRRK2 G2019S | cell-free assay | competition with immobilised ligand | 1 µM | 100% | CC(=O)N1CCC(c2ccc(C(=O)NC(=N)N)cc2C(F)(F)F)CC1
LRRK2 | cell-free assay | competition with immobilised ligand | 5 µM | 100% | COc1ncc2cc3ccccc3nc2c1C#N
LRRK2 | binding | – | 1 µM | 35% | c1cnn2ncc(-c3ccnc(N4CCC45COC5)n3)c2c1
LRRK2 G2019S | cell-free assay | competition with immobilised ligand | 1 µM | 100% | Cc1cc(-n2nc(Cc3cc(F)cc(C(F)(F)F)c3)nc2C)ccc1C(N)=O
